Experiment: Toxicity liver stage against HepG2, at 10uM
Assay type: cell-based
Set-up: test concentration 10 uM, cell line HepG2-A16-CD81EGFP
Conditions: human, HepG2-A16-CD81EGFP cells; read-out: INHIBITION
In short: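 Uninfected HepG2-A16-CD81EGFP cells, 3 × 10^3 per well, 1536-well, plated on prespotted compound at 10 μM final, parasite-free screening media added to match infected plates; puromycin 10 μM positive, DMSO 0.5% negative; run in parallel with 48 h PbLuc assay at 37 °C, 5% CO2; viability by CellTiter-Glo luminescence, normalized to controls.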

Structure (SMILES) | cytotoxicity at 10 µM [%]
c1ccc(-n2nnnc2CN2CCCC(Cn3cncn3)C2)cc1 (stereo unspecified) | 0.962
CN([C@@H]1CC[C@@H](N2CCOCC2)[C@@H]1O)S(=O)(=O)c1ccccc1 | 2.77
CNC(=O)[C@@H]1C[C@@H](N)CN1C(=O)CCSCc1ccccc1 | 6.7
O=c1[nH]c(NC2CCCC2)nc2nccc(-c3ccco3)c12 | 0.74
CC1CCC(NCCCN2CCOCC2)CC1 (stereo unspecified) | -6.58
Cc1cc(N2CCCC(O)(CN(C)C)CC2)nc(-c2ccccc2)n1 (stereo unspecified) | -9.41
Cc1cnn(C2CCCN(C(=O)CCNS(C)(=O)=O)C2)c1 (stereo unspecified) | -28.6
COc1ccc(NC(=O)CCN2CC=C(c3cnn(C)c3)CC2)cc1Cl | 6.64
Cc1ccccc1C(=O)NC1CCN(Cc2ncc(C(C)(C)C)o2)CC1 | -17.5
CN(C)c1nc2c(c(N3CCCC3)n1)CCN(C(=O)c1ccc[nH]1)CC2 | 7.81
CCCN(CC(F)(F)F)C(=O)c1cc(F)cc2[nH]cnc12 | 3.19
O=C(NCC(F)F)c1ccc(S(=O)(=O)NCCc2c[nH]cn2)cc1 | -1.99
COc1cccc(CCC(=O)N2CCCCC2Cn2cccn2)c1 (stereo unspecified) | -11.3
CC(Cn1cccn1)NCc1nc(-c2ccsc2)no1 (stereo unspecified) | -8.42
CC(C)Cc1nc(CN2CCOC(Cn3cncn3)C2)no1 (stereo unspecified) | 2.07
Cc1cc(CN(C)C(=O)c2ccc(F)c(C(F)(F)F)c2)no1 | -10
Cn1ccc2ccnc(CC3CN(C(=O)c4cscn4)C3)c21 | -28.6
Cc1cc(C)n(CC2CCCN2C(=O)c2cccc3[nH]ncc23)n1 (stereo unspecified) | -5.55
CC(C)CCN1CCc2cc(C(=O)N(C)C)c(NCC3CC3)nc2CC1 | 4.71
CC(=O)NC1CCN(c2cc(C3CCNCC3)ccn2)CC1 | 2.93
Cc1ccc(C)c(CC(=O)Nc2cnccc2SCCCO)c1 | 21.2
O=C(NC1CC1)N1C[C@H]2CN(c3ccccc3)C(=O)[C@H]2C1 | -1.13
COc1ccc(CN(C)[C@@H]2COC[C@H]2c2ccc(F)cc2)c(OC)c1 | 8.54

Structure (SMILES) | cytotoxicity at 10 µM [%]
Cc1ccc(C(=O)N2C[C@H](N3CCOCC3)[C@@H]3OCCC[C@@H]32)cn1 | -108
CCCn1nc2c(cc1=O)CN(CC(=O)Nc1cc(C)no1)CC2 | -4.59
CC(NC(=O)N1CCc2ccccc2C1)c1nncn1C (stereo unspecified) | -6.98
NC1CCN(S(=O)(=O)c2ccc(C(=O)N3CCSCC3)cc2)C1 (stereo unspecified) | 7.1
Cc1cc(C2CCC2)nc(N2CCC3(CCCN(C)C3=O)C2)n1 (stereo unspecified) | -6.62
Cc1occc(=O)c1OCc1noc(C(=O)NC(C)C)n1 | 4.6
Cn1nc(C2CCN(C(=O)Cc3cccc(F)c3)CC2)c2cccnc21 | -0.439
COc1ccc(NC(=O)Cn2c(=O)nc(N)c3cc(C)sc32)cc1 | 2.31
Cc1nc(C)n(C2CCCN(C(=O)c3ccc4c(c3)COC4)C2)n1 (stereo unspecified) | -9.12
CCOc1cc(C)nc(N2CCN(C(=O)c3cscn3)CC2)n1 | -7.54
Cc1nnc2n1CCN(C(C(=O)NC1CC1)c1ccc(F)cc1)C2 (stereo unspecified) | -6.6
O=C1CCC2(CCC(NCc3ccoc3)CC2)N1 (stereo unspecified) | 1.14
Cc1nn2c(=O)/c(=C\c3cccs3)sc2nc1=O | 7.19
O=C(COC[C@H]1CC[C@H]2[C@H](CCN2c2ncccn2)O1)N1CCCC1 | -7.41
CC(CC(=O)N1CCCN(Cc2nccn2C)CC1)n1cccc1 (stereo unspecified) | -12.5
O=C(Nc1nc2c(s1)CN(S(=O)(=O)C1CC1)CC2)c1ccccn1 | -5.46
COc1cccc(N2CCN(C(=O)C(O)c3cccc(Cl)c3)CC2=O)c1 (stereo unspecified) | -11.2
COCC1c2nnn(CC3CC3)c2CCN1C(=O)CS(C)(=O)=O (stereo unspecified) | -129
CC(=O)N1CCN(Cn2nc(-c3ccc(F)cc3)oc2=O)CC1 | -3.89
O=C(CCCn1cnc2ccccc2c1=O)Nc1nc[nH]n1 | -4.84
CCCN(C)S(=O)(=O)NC(=O)c1ccc(CC)o1 | 20.5
CCN1C(=O)C(C)(C)c2cc(NC(=O)c3ccco3)ccc21 | -10.2
CCS(=O)(=O)N1CCc2c(COC)cncc2C1 | -99

Structure (SMILES) | cytotoxicity at 10 µM [%]
CC(Oc1ccc2c(c1)OCO2)C(=O)N1CCC(N2CCCC2)CC1 (stereo unspecified) | -4.63
CCCNC(=O)c1cccc2ncccc12 | -50.3
CN(Cc1cccc(F)c1)Cc1nc2c(cnn2C)c(=O)[nH]1 | -2.8
Cn1nc(C#N)c2c1CN(C(=O)c1ccco1)CCC2 | -133
CCOc1ccc(CNCCCn2ccnc2)cc1OC | -4.78
Cc1nn(C)c(C)c1OCC(=O)NCC(O)Cc1ccccc1 (stereo unspecified) | -3.81
COc1ccc(CN2CCn3c(CNS(C)(=O)=O)nnc3C2)cc1 | 4.19
O=C1CCN(CCS(=O)(=O)c2ccc(Cl)cc2)CCN1 | -8.48
CC(C)n1cc(C(=O)N2Cc3ccccc3OC3(CCOCC3)C2)cn1 | 6.61
CCN(C)CC1CCN(c2ncc(Br)cn2)C1 (stereo unspecified) | -2.55
COCc1ccccc1NC(=O)CCNC(=O)c1ccoc1 | -3.94
O=C(CN1CCC(c2ccnn2CCO)CC1)NCC1CC1 | -3.25
CC(NC(=O)NCc1cccc(N2CCCC2=O)c1)c1ccccc1 (stereo unspecified) | 4.52
CN(C)C(=O)c1cc2ncc(C(=O)NC3CC3)cc2n1C | -0.931
Cn1ccnc1CN1CCCC1c1noc(C2CC2)n1 (stereo unspecified) | 0.265
O=C(CCn1cncn1)N1CCCC(CO)(CCCc2ccccc2)C1 (stereo unspecified) | 4.25
CN(Cc1ccco1)Cc1ccccc1CNC(=O)c1csnn1 | 7.88
CC(c1nc(C2CC2)no1)N1CCN(Cc2cccc(C#N)c2)CC1 (stereo unspecified) | 3.92
CN(C)C(=O)c1cnc2n1CCN(Cc1ccncc1)C2 | -69.4
Cc1ccc(CN(C)C(=O)NCC(C)(C)CCS(C)(=O)=O)s1 | 6.24
O=C(NCc1ccccc1F)NC1CCCN(c2ncccn2)C1 (stereo unspecified) | 7.81
O=C(c1ccncc1)N1C[C@@H](OCc2cccnc2)[C@H]2OCCC[C@H]21 | 0.866
CN1CCN(c2ncc(CNCCCc3cccc(F)c3)cn2)CC1 | -13.2

Structure (SMILES) | cytotoxicity at 10 µM [%]
c1nc2c(c(NC3COC4(CCCC4)C3)n1)CCNCC2 (stereo unspecified) | 0.383
CC(=O)N1CCCN(C(=O)c2ccc(=O)n(C)c2)c2ccccc21 | -10.4
CCN1CCCCC1C(=O)N1CCC(OC2CCCC2)CC1 (stereo unspecified) | -20.6
O=C(c1nnn(-c2ccccc2)n1)N(CCO)CCO | -1.48
N#Cc1cccc(OCC(=O)N(Cc2ccsc2)C2CC2)c1 | -50.2
Cn1cc(C2CCCN2C(=O)c2cnc(-c3cccs3)s2)cn1 (stereo unspecified) | 4.99
CC(C)(C)CN1CCC(c2nnc(Cn3ccnc3)n2C2CC2)CC1 | -5.02
CCc1ccc(CN(C)C(=O)c2cnc3c(c2)nc(N)n3CC)nc1 | -5.55
CO[C@H]1CO[C@@]2(CCCN(C(=O)N3CCCC3)C2)C1 | -108
CCCc1nc(CNc2cc(CS(C)(=O)=O)ccc2Cl)no1 | -2.07
Cc1ccc(C(=O)O)cc1-c1cccc(C(C)N(C)C)c1 (stereo unspecified) | -3.17
O=S(=O)(CCN1CCOC(Cn2cccn2)C1)C(F)(F)F (stereo unspecified) | 3.78
CS(=O)(=O)NC1CCN(C(=O)c2ccc(Br)cc2)C1 (stereo unspecified) | 4.94
O=C(O)CCCC(=O)Nc1cnn(COc2ccc(F)cc2Cl)c1 | 8.69
N#Cc1ccc(CNc2cnn(CCN3CCOCC3)c2)cc1 | -5.75
CN(C)C[C@]12COC[C@H]1CN(C(=O)Cc1ccc3c(c1)OCO3)C2 | -9.94
COc1ncccc1CNc1cc(N2CCCC2CO)ncn1 (stereo unspecified) | -12.6
COc1ccc(-n2ccc(C(=O)NCCN3CCCC(C)C3)n2)cc1 (stereo unspecified) | -0.0158
CC(C)(C)CC(=O)NS(=O)(=O)c1ccc(C#N)cc1C(F)(F)F | -12.3
CN(C)c1ccc(C(=O)NCc2csc(Br)c2)cn1 | -4.97
CC(=O)NC(C)(C)C(=O)Nc1ncc(Cc2ccc(C)c(F)c2)s1 | 0.987
Cc1ccc(Nc2c(C#N)c(=O)n(C)c(=O)n2C)cc1F | -4.99
Cc1cccnc1NC(=O)C1CCN(C(C)C(=O)NC(C)(C)C)CC1 (stereo unspecified) | 3.15

Structure (SMILES) | cytotoxicity at 10 µM [%]
CCc1nsc(N2CCn3c(nnc3-c3ccccc3)C2)n1 | 3.67
Cc1cc(CN(C)C(=O)c2ccc(OCC(F)(F)F)nc2)no1 | -6.19
Cn1c(=O)oc2ccc(S(=O)(=O)N3CCC(c4ccccc4)C3)cc21 (stereo unspecified) | 5.43
Cc1cc(CN2CCOC(CNc3cccnn3)C2)on1 (stereo unspecified) | -13.8
O=C(Nc1ccc(Cn2cccn2)cc1)N1CCC2(CC1)OCCO2 | 6.09
Cc1ccc(-c2cc(N)c(=O)n(C(C)C(N)=O)n2)o1 (stereo unspecified) | -1.89
CNC(=O)c1cc2c(nc1N(C)C)CCN(c1ncc(F)cn1)CC2 | -131
Cc1nc[nH]c1-c1nccn1CCN1CCOC1=O | -5.58
Cc1cccc(CN2CCC3(CC2)CC(Oc2cccnc2)C3)n1 | 12.7
CCc1cc(CNC(=O)N2Cc3ccccc3N(C)CC2C)[nH]n1 (stereo unspecified) | 16.3
CCN1CCC(CC(=O)NCCc2nc(C)cc(C)n2)CC1 | -8.06
COCC(=O)N1C[C@@H](c2cc(O)nc(C)n2)[C@H](c2ccccc2F)C1 | 5.62
C/C=C(\C)CN1CCCn2nc(CNC(=O)C3CCC3)cc2C1 | 4.92
COc1cccc(C(O)CN2CCN(c3cccc(C)c3)CC2)c1 (stereo unspecified) | -3.85
COc1ccccc1CC(=O)NS(=O)(=O)c1ccc(C#N)cc1 | -10.4
Cn1ccnc1C1CCN(S(=O)(=O)c2ccc3oc(=O)[nH]c3c2)CC1 | 1.93
OCCN(Cc1ccccc1)Cc1nc(-c2ccc3c(c2)OCO3)no1 | 4.74
Cc1nc(CN2CCCC(CCc3ccccc3F)C2)c[nH]1 (stereo unspecified) | -6.55
CC1CCN(C(=O)C(C)n2cc(Br)cn2)CC1 (stereo unspecified) | 11.3

— ChEMBL document CHEMBL4513216, “Probing the Open Global Health Chemical Diversity Library for Multistage-Active Starting Points for Next-Generation Antimalarials” (ACS Infect Dis, 2020)
